Laboratory results as given in ChEMBL document CHEMBL2203085, “Modification of a promiscuous inhibitor shifts the inhibition from γ-secretase to FLT-3” (Bioorg Med Chem Lett, 2012).
Each block holds one compound with its values, some of them ahead of it.

Key:
[1] = target: Aurora kinase A (Homo sapiens) (UniProt O14965); test: Inhibition of human recombinant Aurora A expressed in Sf21 cells using Ulight-RRRSLLE as substrate assessed as residual activity at 1 uM after 15 mins relative to staurosporine
How it was run: (§1)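 Part of a 50-kinase panel screen at a single concentration. Residual activity is given as percent of control specific activity, calculated as (measured specific activity/control specific activity) × 100, with staurosporine as the control. The kinase-specific details are in the supplementary data.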

[2] = target: Serine/threonine-protein kinase Chk1 (Homo sapiens) (UniProt O14757); test: Inhibition of human recombinant CHK1 expressed in insect cells using CKRREILSRRPSYRK as substrate assessed as residual activity at 1 uM after 30 mins relative to staurosporine; how it was run: as §1
[3] = target: Inhibitor of nuclear factor kappa-B kinase subunit alpha (Homo sapiens) (UniProt O15111); test: Inhibition of human recombinant IKKalpha expressed in Sf21 cells using + Ulight-IkappaB-alpha as substrate assessed as residual activity at 1 uM after 30 mins relative to staurosporine; how it was run: as §1
Inhibitor of nuclear factor kappa-B kinase subunit alpha (Homo sapiens), sequence (O15111 whole entry): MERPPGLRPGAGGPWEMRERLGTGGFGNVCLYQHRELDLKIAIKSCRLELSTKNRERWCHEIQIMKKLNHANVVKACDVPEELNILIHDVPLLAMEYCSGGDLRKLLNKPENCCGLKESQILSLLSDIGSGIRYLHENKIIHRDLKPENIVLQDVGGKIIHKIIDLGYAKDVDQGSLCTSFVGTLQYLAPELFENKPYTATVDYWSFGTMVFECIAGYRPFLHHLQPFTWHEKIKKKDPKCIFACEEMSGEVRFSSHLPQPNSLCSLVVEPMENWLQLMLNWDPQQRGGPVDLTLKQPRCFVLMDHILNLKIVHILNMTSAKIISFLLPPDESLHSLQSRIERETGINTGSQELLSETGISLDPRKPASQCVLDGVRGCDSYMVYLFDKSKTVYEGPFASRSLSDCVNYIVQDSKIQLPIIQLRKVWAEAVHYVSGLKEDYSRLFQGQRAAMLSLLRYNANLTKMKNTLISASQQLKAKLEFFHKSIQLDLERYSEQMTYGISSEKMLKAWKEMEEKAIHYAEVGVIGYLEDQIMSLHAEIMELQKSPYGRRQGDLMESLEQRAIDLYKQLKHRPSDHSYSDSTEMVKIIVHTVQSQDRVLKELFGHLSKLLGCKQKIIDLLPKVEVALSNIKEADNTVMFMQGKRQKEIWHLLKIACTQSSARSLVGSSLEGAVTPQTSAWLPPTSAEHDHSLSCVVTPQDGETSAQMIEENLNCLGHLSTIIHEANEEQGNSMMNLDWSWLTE

[4] = target: Serine/threonine-protein kinase 26 (Homo sapiens) (UniProt Q9P289); test: Inhibition of human recombinant MST4 using Ulight-TM- PKC as substrate assessed as residual activity at 1 uM after 30 mins relative to staurosporine; how it was run: as §1
[5] = target: Gamma-secretase; test: Inhibition of gamma secretase in human H4 cells expressing APP695 assessed as inhibition of Abeta42 production after 20 to 24 hrs by liquid phase electrochemiluminescence assay; format: cell-based
How it was run: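 Aβ42 generation in H4 APP#9 cells was quantified by a previously described liquid-phase electrochemiluminescence (LPECL) assay of the Aβ42 isoform as the read-out of γ-secretase inhibition.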

[6] = target: Epidermal growth factor receptor (Homo sapiens) (UniProt P00533); test: Inhibition of human recombinant EGFR expressed in insect cells using Ulight-CAGAGAIETDKEYYTVKD as substrate assessed as residual activity at 1 uM after 15 mins relative to staurosporine; how it was run: as §1
[7] = target: Hepatocyte growth factor receptor (Homo sapiens) (UniProt P08581); test: Inhibition of human recombinant cMET expressed in insect cells using Ulight-CAGAGAIETDKEYYTVKD as substrate assessed as residual activity at 1 uM after 60 mins relative to staurosporine
Hepatocyte growth factor receptor (Homo sapiens), sequence (P08581 whole entry): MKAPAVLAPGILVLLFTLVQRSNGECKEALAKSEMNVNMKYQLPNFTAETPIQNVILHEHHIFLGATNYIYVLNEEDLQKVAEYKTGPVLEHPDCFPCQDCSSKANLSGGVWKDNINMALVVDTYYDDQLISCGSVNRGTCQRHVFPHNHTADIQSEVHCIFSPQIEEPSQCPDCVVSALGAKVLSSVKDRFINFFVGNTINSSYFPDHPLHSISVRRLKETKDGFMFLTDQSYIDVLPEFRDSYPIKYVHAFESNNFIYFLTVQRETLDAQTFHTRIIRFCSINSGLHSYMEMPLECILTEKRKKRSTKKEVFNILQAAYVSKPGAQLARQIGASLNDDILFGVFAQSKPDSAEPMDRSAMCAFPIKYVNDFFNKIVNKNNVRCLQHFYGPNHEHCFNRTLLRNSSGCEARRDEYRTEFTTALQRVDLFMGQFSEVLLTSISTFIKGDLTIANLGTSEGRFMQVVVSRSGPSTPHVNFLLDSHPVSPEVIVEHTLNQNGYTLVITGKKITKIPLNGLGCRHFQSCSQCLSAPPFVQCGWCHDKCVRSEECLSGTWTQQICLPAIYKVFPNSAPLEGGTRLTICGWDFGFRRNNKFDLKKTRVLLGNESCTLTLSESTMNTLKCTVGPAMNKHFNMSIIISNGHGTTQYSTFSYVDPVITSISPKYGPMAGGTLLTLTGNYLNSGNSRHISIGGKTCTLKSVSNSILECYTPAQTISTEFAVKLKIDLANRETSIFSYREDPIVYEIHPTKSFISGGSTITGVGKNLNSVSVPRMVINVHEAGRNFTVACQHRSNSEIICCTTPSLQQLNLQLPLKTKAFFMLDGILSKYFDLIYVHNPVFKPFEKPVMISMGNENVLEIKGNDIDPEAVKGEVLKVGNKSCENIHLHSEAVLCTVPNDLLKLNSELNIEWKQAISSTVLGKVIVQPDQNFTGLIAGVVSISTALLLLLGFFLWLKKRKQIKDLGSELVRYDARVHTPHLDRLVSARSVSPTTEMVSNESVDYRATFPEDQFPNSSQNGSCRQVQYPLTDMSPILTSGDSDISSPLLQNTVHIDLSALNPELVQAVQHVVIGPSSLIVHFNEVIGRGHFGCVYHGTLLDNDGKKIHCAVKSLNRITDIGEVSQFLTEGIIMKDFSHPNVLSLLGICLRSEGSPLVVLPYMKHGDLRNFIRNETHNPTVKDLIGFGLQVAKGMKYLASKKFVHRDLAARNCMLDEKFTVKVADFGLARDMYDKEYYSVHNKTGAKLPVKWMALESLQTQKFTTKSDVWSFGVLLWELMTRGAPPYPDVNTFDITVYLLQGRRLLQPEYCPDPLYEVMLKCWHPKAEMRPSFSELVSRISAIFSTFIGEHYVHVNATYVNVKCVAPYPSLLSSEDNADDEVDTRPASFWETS
How it was run: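 Single-point kinase-panel screen at 1 µM test concentration. Specific activity was measured and expressed as percent of the staurosporine control, calculated as (measured specific activity / control specific activity) × 100.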

[8] = target: Fibroblast growth factor receptor 2 (Homo sapiens) (UniProt P21802); test: Inhibition of human recombinant FGFR2 using Ulight-CAGAGAIETDKEYYTVKD as substrate assessed as residual activity at 1 uM after 15 mins relative to staurosporine; how it was run: as §1
[9] = target: Serine/threonine-protein kinase Sgk1 (Homo sapiens) (UniProt O00141); test: Inhibition of human recombinant SGK1 using Ulight-RRRSLLE as substrate assessed as residual activity at 1 uM after 30 mins relative to staurosporine; how it was run: as §1
Serine/threonine-protein kinase Sgk1 (Homo sapiens), sequence (O00141 whole entry): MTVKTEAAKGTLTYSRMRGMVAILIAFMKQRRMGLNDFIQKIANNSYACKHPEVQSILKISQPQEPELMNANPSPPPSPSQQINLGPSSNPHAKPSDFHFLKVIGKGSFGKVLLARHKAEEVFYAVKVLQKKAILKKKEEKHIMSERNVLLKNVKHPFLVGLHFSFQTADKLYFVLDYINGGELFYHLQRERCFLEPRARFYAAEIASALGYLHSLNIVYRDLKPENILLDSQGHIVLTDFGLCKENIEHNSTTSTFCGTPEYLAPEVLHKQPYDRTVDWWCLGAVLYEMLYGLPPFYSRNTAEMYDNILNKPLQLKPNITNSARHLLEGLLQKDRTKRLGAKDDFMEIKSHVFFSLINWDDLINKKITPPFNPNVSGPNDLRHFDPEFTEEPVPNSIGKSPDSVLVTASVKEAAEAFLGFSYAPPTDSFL

[10] = target: Cyclin-dependent kinase 2/cyclin A (Homo sapiens) (UniProt P24941+P20248+P78396); test: Inhibition of human recombinant CDK2/cyclin A using Ulight-CFFKNIVTPRTPPPSQGK-amide as substrate assessed as residual activity at 1 uM after 30 mins relative to staurosporine; format: protein-complex assay; how it was run: as §1
[11] = test system: H4; test: Selectivity ratio of IC50 for gamma secretase in human H4 cells to IC50 for human recombinant FLT3; format: cell-based
[12] = target: Serine/threonine-protein kinase PAK 4 (Homo sapiens) (UniProt O96013); test: Inhibition of human recombinant PAK4 expressed in insect cells using Ulight-RRRSLLE as substrate assessed as residual activity at 1 uM after 30 mins relative to staurosporine; how it was run: as §1
[13] = target: Tyrosine-protein kinase JAK3 (Homo sapiens) (UniProt P52333); test: Inhibition of human recombinant JAK3 using Ulight-CAGAGAIETDKEYYTVKD as substrate assessed as residual activity at 1 uM after 60 mins relative to staurosporine; how it was run: as §1
[14] = target: Mitogen-activated protein kinase 1 (Homo sapiens) (UniProt P28482); test: Inhibition of human recombinant ERK2 expressed in Escherichia coli using Ulight-CFFKNIVTPRTPPPSQGK-amide as substrate assessed as residual activity at 1 uM after 15 mins relative to staurosporine; how it was run: as §1
Mitogen-activated protein kinase 1 (Homo sapiens), sequence (P28482 whole entry): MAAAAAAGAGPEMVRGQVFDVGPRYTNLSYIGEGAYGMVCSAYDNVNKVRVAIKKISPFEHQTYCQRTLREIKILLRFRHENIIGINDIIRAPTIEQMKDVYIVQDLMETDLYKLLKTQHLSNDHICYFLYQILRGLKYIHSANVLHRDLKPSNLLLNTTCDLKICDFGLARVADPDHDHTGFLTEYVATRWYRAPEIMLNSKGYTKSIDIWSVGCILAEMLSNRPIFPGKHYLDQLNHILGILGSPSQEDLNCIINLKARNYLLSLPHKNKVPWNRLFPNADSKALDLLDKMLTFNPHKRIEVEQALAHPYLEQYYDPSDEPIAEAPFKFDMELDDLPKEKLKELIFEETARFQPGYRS

[15] = target: 3-phosphoinositide-dependent protein kinase 1 (Homo sapiens) (UniProt O15530); test: Inhibition of human recombinant PDK1 expressed in insect cells using Ulight-FLGFTYVAP as substrate assessed as residual activity at 1 uM after 90 mins relative to staurosporine; how it was run: as §1
3-phosphoinositide-dependent protein kinase 1 (Homo sapiens), sequence (O15530 whole entry): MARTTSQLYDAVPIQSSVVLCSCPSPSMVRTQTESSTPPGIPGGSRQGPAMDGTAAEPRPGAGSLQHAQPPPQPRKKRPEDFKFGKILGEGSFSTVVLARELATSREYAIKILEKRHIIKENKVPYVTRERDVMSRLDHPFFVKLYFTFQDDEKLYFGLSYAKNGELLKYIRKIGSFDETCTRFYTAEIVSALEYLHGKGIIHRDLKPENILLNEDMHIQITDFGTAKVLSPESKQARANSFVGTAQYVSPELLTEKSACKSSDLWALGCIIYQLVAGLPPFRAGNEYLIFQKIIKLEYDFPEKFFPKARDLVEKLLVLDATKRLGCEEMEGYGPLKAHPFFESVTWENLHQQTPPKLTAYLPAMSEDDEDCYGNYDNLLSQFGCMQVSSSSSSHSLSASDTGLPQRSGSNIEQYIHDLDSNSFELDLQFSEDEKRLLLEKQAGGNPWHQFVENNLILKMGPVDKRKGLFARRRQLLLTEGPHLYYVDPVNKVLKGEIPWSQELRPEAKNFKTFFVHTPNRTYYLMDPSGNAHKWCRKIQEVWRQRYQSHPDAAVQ

[16] = target: Ephrin type-B receptor 4 (Homo sapiens) (UniProt P54760); test: Inhibition of human recombinant EPHB4 expressed in insect cells using Ulight-TK peptide as substrate assessed as residual activity at 1 uM after 90 mins relative to staurosporine; how it was run: as §1
[17] = target: Glycogen synthase kinase-3 beta (Homo sapiens) (UniProt P49841); test: Inhibition of human recombinant GSK3beta using Ulight-CFFKNIVTPRTPPPSQGK-amide as substrate assessed as residual activity at 1 uM after 90 mins relative to staurosporine; how it was run: as §1
[18] = target: Receptor-type tyrosine-protein kinase FLT3 (Homo sapiens) (UniProt P36888); test: Inhibition of human recombinant FLT3 expressed in insect cells using Ulight-CAGAGAIETDKEYYTVKD as substrate assessed as residual activity at 1 uM after 90 mins relative to staurosporine; how it was run: as §1
[19] = species on record: Homo sapiens; test: Inhibition of human recombinant PKA expressed in Escherichia coli using Ulight-RRRSLLE as substrate assessed as residual activity at 1 uM after 10 mins relative to staurosporine; how it was run: as §1
[20] = species on record: Danio rerio; test: Toxicity against zebra fish embryo assessed as developmental delay at 20 uM incubated from 4 hrs to 48 hrs post fertilization by microscopic analysis; format: organism-based; conditions: zebrafish, in vivo
How it was run: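 Zebrafish embryos were collected and kept in E2 medium at 28 °C. Compound was added at 4–5 hpf at 5 or 20 µM alongside untreated controls. Phenotypes were compared with controls at 48 hpf.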

[21] = target: Serine/threonine-protein kinase PLK1 (Homo sapiens) (UniProt P53350); test: Inhibition of human recombinant PLK1 using Ulight-FLGFTYVAP as substrate assessed as residual activity at 1 uM after 60 mins relative to staurosporine; how it was run: as §1
Serine/threonine-protein kinase PLK1 (Homo sapiens), sequence (P53350 whole entry): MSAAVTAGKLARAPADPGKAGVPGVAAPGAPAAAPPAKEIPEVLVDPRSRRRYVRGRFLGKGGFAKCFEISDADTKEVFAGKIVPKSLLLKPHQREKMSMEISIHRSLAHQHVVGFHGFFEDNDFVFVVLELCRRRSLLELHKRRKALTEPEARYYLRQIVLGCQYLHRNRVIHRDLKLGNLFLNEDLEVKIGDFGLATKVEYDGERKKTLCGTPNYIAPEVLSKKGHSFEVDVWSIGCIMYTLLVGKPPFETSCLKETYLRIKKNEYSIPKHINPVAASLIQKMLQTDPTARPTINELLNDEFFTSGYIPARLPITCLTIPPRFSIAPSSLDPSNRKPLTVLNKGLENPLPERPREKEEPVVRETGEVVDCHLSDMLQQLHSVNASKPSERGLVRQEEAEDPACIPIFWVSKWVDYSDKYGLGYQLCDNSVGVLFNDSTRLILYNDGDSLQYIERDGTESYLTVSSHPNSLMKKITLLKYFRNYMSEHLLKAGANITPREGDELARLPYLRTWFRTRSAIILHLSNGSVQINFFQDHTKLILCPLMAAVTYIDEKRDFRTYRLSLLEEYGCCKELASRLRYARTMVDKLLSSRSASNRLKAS

[22] = target: Protein kinase C beta type (Homo sapiens) (UniProt P05771); test: Inhibition of human recombinant PKCbeta2 using CKRREILSRRPSYRK as substrate assessed as residual activity at 1 uM after 15 mins relative to staurosporine; how it was run: as §1
[23] = target: Dual specificity mitogen-activated protein kinase kinase 6 (Homo sapiens) (UniProt P52564); test: Inhibition of human recombinant MKK6 using inactive p38alpha as substrate assessed as residual activity at 1 uM after 10 mins relative to staurosporine; how it was run: as §1
Dual specificity mitogen-activated protein kinase kinase 6 (Homo sapiens), sequence (P52564 whole entry): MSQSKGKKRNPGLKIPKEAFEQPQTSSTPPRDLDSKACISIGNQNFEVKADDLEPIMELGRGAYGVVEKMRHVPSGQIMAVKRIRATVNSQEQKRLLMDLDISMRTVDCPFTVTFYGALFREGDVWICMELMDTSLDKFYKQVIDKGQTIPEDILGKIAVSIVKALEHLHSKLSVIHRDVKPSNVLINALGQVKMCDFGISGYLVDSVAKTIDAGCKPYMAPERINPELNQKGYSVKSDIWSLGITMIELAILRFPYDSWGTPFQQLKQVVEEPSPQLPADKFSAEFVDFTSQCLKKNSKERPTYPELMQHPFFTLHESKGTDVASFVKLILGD

[24] = target: Fibroblast growth factor receptor 3 (Homo sapiens) (UniProt P22607); test: Inhibition of human recombinant FGFR3 using Ulight-CAGAGAIETDKEYYTVKD as substrate assessed as residual activity at 1 uM after 90 mins relative to staurosporine; how it was run: as §1
[25] = target: Glycogen synthase kinase-3 alpha (Homo sapiens) (UniProt P49840); test: Inhibition of human recombinant GSK3alpha using Ulight-CFFKNIVTPRTPPPSQGK-amide as substrate assessed as residual activity at 1 uM after 60 mins relative to staurosporine; how it was run: as §1
[26] = target: Serine/threonine-protein kinase MARK1 (Homo sapiens) (UniProt Q9P0L2); test: Inhibition of human recombinant MARK1 using Ulight-RRRSLLE as substrate assessed as residual activity at 1 uM after 30 mins relative to staurosporine; how it was run: as §1
[27] = target: Serine/threonine-protein kinase Nek2 (Homo sapiens) (UniProt P51955); test: Inhibition of human recombinant NEK2 expressed in insect cells using Ulight-FLGFTYVAP as substrate assessed as residual activity at 1 uM after 60 mins relative to staurosporine; how it was run: as §1
[28] = target: RAC-alpha serine/threonine-protein kinase (Homo sapiens) (UniProt P31749); test: Inhibition of human recombinant AKT1 expressed in insect cells using CKRREILSRRPSYRK as substrate assessed as residual activity at 1 uM after 60 mins relative to staurosporine; how it was run: as §1
RAC-alpha serine/threonine-protein kinase (Homo sapiens), sequence (P31749 whole entry): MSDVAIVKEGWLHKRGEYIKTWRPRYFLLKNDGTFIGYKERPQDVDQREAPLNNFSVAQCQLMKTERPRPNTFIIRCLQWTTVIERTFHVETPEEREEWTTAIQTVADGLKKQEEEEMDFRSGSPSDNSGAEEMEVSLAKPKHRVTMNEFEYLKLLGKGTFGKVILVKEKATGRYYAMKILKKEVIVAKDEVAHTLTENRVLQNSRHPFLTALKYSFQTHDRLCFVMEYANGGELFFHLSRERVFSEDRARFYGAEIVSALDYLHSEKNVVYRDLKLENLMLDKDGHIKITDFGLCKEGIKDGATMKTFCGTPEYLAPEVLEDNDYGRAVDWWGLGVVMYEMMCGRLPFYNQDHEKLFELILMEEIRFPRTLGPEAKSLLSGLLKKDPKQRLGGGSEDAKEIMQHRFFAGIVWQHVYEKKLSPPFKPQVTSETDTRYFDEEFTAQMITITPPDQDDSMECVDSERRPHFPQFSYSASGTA

[29] = test system: H4; test: Cytotoxicity against human H4 cells at 40 uM; format: cell-based; conditions: h4, 40 µM
How it was run: (§2)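 H4 APP#9 cells were used for cell-based toxicity testing, and toxicity was scored as yes or no at each concentration tested.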

[30] = test system: H4; test: Cytotoxicity against human H4 cells at 80 uM; format: cell-based; conditions: h4, 80 µM; how it was run: as §2
[31] = test system: H4; test: Cytotoxicity against human H4 cells at 160 uM; format: cell-based; conditions: h4, 160 µM; how it was run: as §2
[32] = test system: H4; test: Cytotoxicity against human H4 cells at 10 uM; format: cell-based; conditions: h4, 10 µM; how it was run: as §2
[33] = test system: H4; test: Cytotoxicity against human H4 cells at 20 uM; format: cell-based; conditions: h4, 20 µM; how it was run: as §2

Activity [1]: 99.6%
Activity [2]: 95.8%
Activity [3]: 104%
Activity [4]: 104%
IC50 [5]: 17.7 µM
Activity [6]: 102%
Activity [7]: 97.2%
Activity [8]: 100%
Activity [9]: 96%
Activity [10]: 93.5%
Activity [12]: 101%
Activity [13]: 67.3%
Activity [14]: 101%
Activity [15]: 107%
Activity [16]: 102%
Activity [17]: 97%
Activity [18]: 14.7%
Activity [19]: 98.7%
Activity [21]: 100%
Activity [22]: 99.4%
Activity [23]: 101%
Activity [24]: 92.9%
Activity [25]: 104%
Activity [26]: 99.6%
Activity [27]: 107%
Activity [28]: 101%
Compound: CCN(CC)CCOc1ccc(/C=C2\C(=O)Nc3ccc(Cl)cc32)cc1
Ratio IC50 [11]: 1000
Activity [20]: Toxic

IC50 [5]: 11.5 µM
Compound: COc1cc(/C=C2\C(=O)Nc3ccc(Cl)cc32)ccc1OCCN(C)C
Activity [29]: Toxic

IC50 [5]: 19.8 µM
Compound: Cn1c2ccccc2c2cc(/C=C3\C(=O)Nc4ccc(Cl)cc43)ccc21
Activity [30]: Non-toxic

IC50 [5]: 7.6 µM
Compound: CN(C)CCOc1ccc(/C=C2\C(=O)Nc3ccc(Cl)cc32)cc1
Activity [29]: Non-toxic

IC50 [5]: > 160 µM
Compound: COc1cc(/C=C2\C(=O)Nc3ccc(Cl)cc32)ccc1OCCCC#N
Activity [31]: Non-toxic

IC50 [5]: > 40 µM
Compound: COc1ccc(/C=C2\C(=O)Nc3ccc(Cl)cc32)cc1
Activity [29]: Non-toxic

IC50 [5]: 17.7 µM
Compound: O=C1Nc2ccc(Cl)cc2/C1=C/c1ccc(OCCCc2nnn[nH]2)cc1
Activity [29]: Toxic

IC50 [5]: 6.7 µM
Compound: COc1cc(/C=C2\C(=O)Nc3ccc(Cl)cc32)ccc1-n1cnc(C)c1
Activity [30]: Toxic

IC50 [5]: 27.3 µM
Compound: N#Cc1ccc(COc2ccc(/C=C3\C(=O)Nc4ccc(Cl)cc43)cc2)cc1
Activity [29]: Non-toxic

IC50 [5]: 11.3 µM
Compound: O=C1Nc2ccc(Cl)cc2/C1=C/c1ccc(OCCN2CCOCC2)cc1
Activity [29]: Non-toxic

IC50 [5]: 47.6 µM
Compound: O=C1Nc2ccc(Cl)cc2/C1=C/c1ccc(O)cc1
Activity [29]: Non-toxic

IC50 [5]: > 80 µM
Compound: CN(C)c1ccc(/N=N/c2ccc(/C=C3\C(=O)Nc4ccccc43)cc2)cc1
Activity [30]: Non-toxic

IC50 [5]: 10 µM
Compound: COc1cc(OCCN(C)C)ccc1/C=C1\C(=O)Nc2ccc(Cl)cc21
Activity [29]: Non-toxic

IC50 [5]: 11.5 µM
Compound: CCN(CC)CCOc1ccc(/C=C2\C(=O)Nc3ccc(Cl)cc32)cc1OC
Activity [29]: Toxic

IC50 [5]: > 40 µM
Compound: N#CCCCOc1ccc(/C=C2\C(=O)Nc3ccc(Cl)cc32)cc1
Activity [29]: Toxic

IC50 [5]: > 40 µM
Compound: N#Cc1cccc(COc2ccc(/C=C3\C(=O)Nc4ccc(Cl)cc43)cc2)c1
Activity [29]: Non-toxic

IC50 [5]: 38.8 µM
Compound: COC(=O)c1ccc(COc2ccc(/C=C3\C(=O)Nc4ccc(Cl)cc43)cc2)cc1
Activity [29]: Non-toxic

IC50 [5]: 15 µM
Compound: O=C1Nc2ccc(Cl)cc2/C1=C/c1cc(Br)c(O)c(Br)c1
Activity [29]: Non-toxic

IC50 [5]: > 40 µM
Compound: CCCCOc1ccc(/C=C2\C(=O)Nc3ccc(Cl)cc32)cc1
Activity [29]: Non-toxic

IC50 [5]: 5.4 µM
Compound: Cc1cn(-c2ccc(Oc3ccc(/C=C4\C(=O)Nc5ccc(Cl)cc54)cc3)cc2)cn1
Activity [32]: Toxic

IC50 [5]: 27.6 µM
Compound: Cn1c2ccccc2c2cc(/C=C3\C(=O)Nc4ccccc43)ccc21
Activity [30]: Toxic

IC50 [5]: 4.7 µM
Compound: O=C1Nc2ccc(Cl)cc2/C1=C/c1ccc(OCCCCl)cc1
Activity [29]: Toxic

IC50 [5]: 7.3 µM
Compound: COc1cc(/C=C2\C(=O)Nc3ccc(Cl)cc32)ccc1S(C)(=O)=O
Activity [33]: Toxic
